Reference: publication PMC11303814 (Nature Communications, 2024)
Substitutions are numbered along the chain they refer to.

Tests used:
rP2X7-Q143A = molecular target: T1, rP2X7-Q143A (Rattus norvegicus, UniProt Q64663, Q143A); assay: TEVC dose response; assay type: cell-based; details: read-out: EC50 (apparent affinity), mean ± SD, triplicate
T1 sequence (Q64663 1-595 Q143A): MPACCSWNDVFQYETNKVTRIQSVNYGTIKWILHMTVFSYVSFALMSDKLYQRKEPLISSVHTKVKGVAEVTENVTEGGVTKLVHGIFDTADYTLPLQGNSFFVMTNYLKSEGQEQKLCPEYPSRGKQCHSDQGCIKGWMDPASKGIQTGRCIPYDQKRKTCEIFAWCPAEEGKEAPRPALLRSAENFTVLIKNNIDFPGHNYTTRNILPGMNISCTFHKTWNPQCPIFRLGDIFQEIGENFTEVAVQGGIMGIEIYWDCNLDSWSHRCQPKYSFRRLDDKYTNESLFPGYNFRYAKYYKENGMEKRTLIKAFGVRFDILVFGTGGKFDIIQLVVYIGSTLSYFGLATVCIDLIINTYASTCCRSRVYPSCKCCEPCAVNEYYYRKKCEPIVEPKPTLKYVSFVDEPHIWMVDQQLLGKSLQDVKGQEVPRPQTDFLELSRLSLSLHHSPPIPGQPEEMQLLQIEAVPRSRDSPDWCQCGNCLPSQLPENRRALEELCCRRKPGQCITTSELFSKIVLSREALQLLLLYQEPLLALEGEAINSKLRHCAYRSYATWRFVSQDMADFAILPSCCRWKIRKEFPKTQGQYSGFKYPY
Procedure, shortened: (§1)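 TEVC was run on Xenopus oocytes ~20 h after injection of wild-type or mutant rP2X7 mRNA, in pH 7.4 HEPES buffer with 0.1 mM flufenamic acid. Receptors were facilitated at 100 µM before recording. Dilution series: ATP 1.5 mM–2 µM (7 points), BzATP 300–0.14 µM (8 points). Responses were normalized to the largest concentration, fitted by nonlinear regression for EC50, and averaged across triplicates (mean ± SD).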

rP2X7-Q143A/I214A = molecular target: T2, rP2X7-Q143A/I214A (Rattus norvegicus, UniProt Q64663, I214A/Q143A); assay: TEVC dose response; assay type: cell-based; details: read-out: EC50 (apparent affinity), mean ± SD, triplicate
T2 sequence (Q64663 1-595 Q143A/I214A): T1 sequence (Q64663 1-595 Q143A) with I214A
Procedure, shortened: as §1

rP2X7-I214G = molecular target: T3, rP2X7-I214G (Rattus norvegicus, UniProt Q64663, I214G); assay: TEVC deactivation time; assay type: cell-based; details: after 100 μM ATP or 10 μM BzATP
T3 sequence (Q64663 1-595 I214G): T1 sequence (Q64663 1-595 Q143A) with A143Q, I214G
Procedure, shortened: (§2)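 Xenopus oocytes injected with 50 nL of 10 ng/µL mutant rP2X7 mRNA, expressed ~20 h, clamped in pH 7.4 HEPES buffer with 0.1 mM flufenamic acid and EDTA. Currents were evoked by 100 µM ATP or 10 µM BzATP. τ is the time for current to return to 63% of baseline after agonist removal, from a one- or two-phase decay fit. Done in triplicate over first to third applications per oocyte; mean ± SD.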

rP2X7-R125A/I214A = molecular target: T4, rP2X7-R125A/I214A (Rattus norvegicus, UniProt Q64663, I214A/R125A); assay: TEVC deactivation time; assay type: cell-based; details: after 100 μM ATP or 10 μM BzATP
T4 sequence (Q64663 1-595 R125A/I214A): T1 sequence (Q64663 1-595 Q143A) with R125A, A143Q, I214A
Procedure, shortened: as §2

human P2X3 = details: cited from earlier work
zebra fish P2X4 = details: cited from earlier work

Compound | EC50 (rP2X7-Q143A) [µM] | EC50 (rP2X7-Q143A/I214A) [µM] | deactivation lifetime τ (rP2X7-I214G) [s] | deactivation lifetime τ (rP2X7-R125A/I214A) [s] | Kd (human P2X3) [nM] | Kd (zebra fish P2X4) [nM]
BzATP | 8.5 ± 3.2 | 49 ± 4 | 8.9 ± 2.2 | 23 ± 13 |  | 
Nc1ncnc2c1ncn2[C@@H]1O[C@H](COP(=O)(O)OP(=O)(O)OP(=O)(O)O)[C@@H](O)[C@H]1O [ATP] | 113 ± 30 | 290 ± 20 | 2.9 ± 0.2 | 3.7 ± 0.8 | 2.8 ± 0.1 | 11.6 ± 1.7
